ChEMBL document CHEMBL1129498, “Azole endothelin antagonists. 2. Structure-activity studies” (J Med Chem, 1996)
pIC50: −log10 of the molar value.

Experiments:
[1] = molecular target: T1, Endothelin receptor type B (Sus scrofa, UniProt P35463); assay: Inhibitory activity was evaluated against ET- B Binding to Endothelin B receptor from porcine cerebellar membranes
T1 sequence (P35463 whole entry): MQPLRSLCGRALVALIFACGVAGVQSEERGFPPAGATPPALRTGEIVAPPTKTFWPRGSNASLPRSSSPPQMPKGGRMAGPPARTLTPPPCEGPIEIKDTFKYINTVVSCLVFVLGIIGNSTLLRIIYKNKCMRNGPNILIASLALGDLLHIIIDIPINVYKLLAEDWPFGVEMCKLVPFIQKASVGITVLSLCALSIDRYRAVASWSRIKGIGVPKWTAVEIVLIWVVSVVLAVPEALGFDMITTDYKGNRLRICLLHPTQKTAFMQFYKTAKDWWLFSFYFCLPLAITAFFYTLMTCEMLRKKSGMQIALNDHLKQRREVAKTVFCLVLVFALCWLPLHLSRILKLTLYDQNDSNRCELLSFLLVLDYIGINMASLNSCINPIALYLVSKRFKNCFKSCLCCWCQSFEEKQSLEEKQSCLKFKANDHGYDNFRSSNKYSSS

Endothelin-1 receptor = molecular target: T2, Endothelin-1 receptor (Rattus norvegicus, UniProt P26684); assay: Inhibitory activity was evaluated against ET- A Binding to Endothelin A receptor in MMQ cell homogenates; format: cell-free
T2 sequence (P26684 whole entry): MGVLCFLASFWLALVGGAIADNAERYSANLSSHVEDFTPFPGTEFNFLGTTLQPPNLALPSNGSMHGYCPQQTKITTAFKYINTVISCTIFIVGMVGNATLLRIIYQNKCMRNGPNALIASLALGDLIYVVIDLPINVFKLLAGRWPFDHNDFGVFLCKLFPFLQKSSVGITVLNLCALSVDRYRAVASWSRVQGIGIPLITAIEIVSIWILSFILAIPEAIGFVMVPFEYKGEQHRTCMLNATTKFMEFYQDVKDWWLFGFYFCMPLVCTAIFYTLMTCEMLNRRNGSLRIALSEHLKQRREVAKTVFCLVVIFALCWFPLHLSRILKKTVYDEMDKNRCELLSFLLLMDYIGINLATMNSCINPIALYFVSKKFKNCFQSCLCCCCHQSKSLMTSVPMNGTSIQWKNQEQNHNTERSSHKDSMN

MMQ = assay: Inhibitory activity was evaluated by measuring the PI hydrolysis in MMQ cell line; format: functional, cell-based, Rattus norvegicus
Procedure, shortened: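 MMQ cells (0.4 × 10⁶ cells/mL) labeled 16 h with 10 µCi/mL [³H]myoinositol in RPMI, PBS-washed, then held 60 min in buffer A with protease inhibitors and 10 mM LiCl. Compound pre-incubated 5 min, then 1 nM ET-1 challenge for 30 min at 37 °C, stopped with chloroform-methanol. Total inositol phosphates extracted and taken from the aqueous phase by AG1-X8 anion-exchange batch chromatography.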

| SMILES | pIC50 [1] | pIC50 (Endothelin-1 receptor) | pIC50 (MMQ; Rattus norvegicus, MMQ) | pIC50 (MMQ; mmq) |
| --- | --- | --- | --- | --- |
| Cc1oc([C@@H](Cc2cn(C)c3ccccc23)NC(=O)[C@H](CC(C)C)NC(=O)Nc2ccccc2)nc1C(=O)O | 4.52 | 7.80 | 7.28 |  |
| Cc1[nH]c([C@@H](Cc2cn(C)c3ccccc23)NC(=O)[C@H](CC(C)C)NC(=O)NC2CCCCCC2)nc1C(=O)O | 4.38 | 7.22 | 7.06 |  |
| Cc1oc([C@@H](Cc2cn(C)c3ccccc23)NC(=O)[C@H](CC(C)C)NC(=O)N2CCOC23CCCCC3)nc1C(=O)O | 4.46 | 8.24 | 8.21 |  |
| Cc1[nH]c([C@@H](Cc2cn(C)c3ccccc23)NC(=O)[C@H](CC(C)C)NC(=O)NC2CC3CCC2C3)nc1C(=O)O (stereo in doubt; 14o) | 5.08 | 7.54 |  | 7.80 |
| Cc1[nH]c([C@@H](Cc2cn(C)c3ccccc23)NC(=O)[C@H](CC(C)C)NC(=O)NC2CC3CCC2C3)nc1C(=O)O (stereo in doubt; 14p) | 5.02 | 7.72 |  | 7.44 |
